Calls of active or inactive are those of the source. No cut-off for these calls is given here.
Experiments:
[1] = Stability of compound in pH 7.4 phosphate buffer at room temperature assessed as prodrug remaining after conversion into active drug CH0793076 after 3 hrs; type: physicochemical; conditions: pH 7.4, 3 h
[2] = Stability of compound in pH 2 phosphate buffer at room temperature assessed as prodrug remaining after conversion into active drug CH0793076 after 3 hrs; type: physicochemical; conditions: pH 2, 3 h
[3] = Stability of compound in pH 5 phosphate buffer at room temperature assessed as prodrug remaining after conversion into active drug CH0793076 after 3 hrs; type: physicochemical; conditions: pH 5, 3 h
[4] = test system: Plasma; assay: Stability in mouse plasma assessed as time required for conversion into active drug CH0793076; type: ADME, cell-free
[5] = test system: HCT-116; assay: Antitumor activity against human BCRP-negative HCT116 cells xenografted in mouse at MTD of 100 mg/kg, iv administered as bolus once per week for 3 weeks; type: functional, organism-based; set-up: dose 100 mg/kg
[6] = test system: Plasma; assay: Stability in dog plasma assessed as time required for conversion into active drug CH0793076; type: ADME, cell-free, Canis lupus familiaris
Outline: (§1)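 ¹⁴C-labelled prodrug was incubated in plasma of the stated species. Formation of ¹⁴C-labelled active drug was followed over an incubation time course of 0–3 min.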

[7] = test system: HCT-116; assay: Antitumor activity against human BCRP-negative HCT116 cells xenografted in mouse at MTD of 47 mg/kg, iv administered as bolus once per week for 3 weeks; type: functional, organism-based; set-up: dose 47 mg/kg
[8] = Toxicity in mouse administered as bolus iv injection once per week for 3 weeks; type: organism-based; conditions: in vivo
[9] = test system: NCI-H460; assay: Antitumor activity against human BCRP-positive NCI-H460 cells xenografted in mouse at MTD of 47 mg/kg, iv administered as bolus once per week for 3 weeks; type: functional, organism-based; set-up: dose 47 mg/kg
[10] = Solubility in water; type: physicochemical
[11] = test system: Plasma; assay: Stability in monkey plasma assessed as time required for conversion into active drug CH0793076; type: ADME, cell-free, Macaca mulatta; conditions: rhesus monkey
[12] = test system: Plasma; assay: Stability in rat plasma assessed as time required for conversion into active drug CH0793076; type: ADME, cell-free; outline: as §1
[13] = test system: NCI-H460; assay: Antitumor activity against human BCRP-positive NCI-H460 cells xenografted in mouse at MTD of 100 mg/kg, iv administered as bolus once per week for 3 weeks; type: functional, organism-based; set-up: dose 100 mg/kg

SMILES	Stability [1] [%]	Stability [2] [%]	Stability [3] [%]	also measured
CCCCCN1C=Nc2cccc3nc4c(c1c23)Cn1c-4cc2c(c1=O)COC(=O)[C@@]2(CC)OC(=O)CN(C)C(=O)CNC.Cl	0	95	83	
CCCCCN1C=Nc2cccc3nc4c(c1c23)Cn1c-4cc2c(c1=O)COC(=O)[C@@]2(CC)OC(=O)CNC(=O)CN.Cl	47		100	
CCCCCN1C=Nc2cccc3nc4c(c1c23)Cn1c-4cc2c(c1=O)COC(=O)[C@@]2(CC)OC(=O)CN(C)C(=O)CN.Cl	0	100	83	Stability [4]: < 1 min; Activity [5]: Active; Stability [6]: < 1 min; Activity [7]: Active; MTD at 504 h [8]: 47 mg/kg; Activity [9]: Active; solubility [10]: > 10000 µg/mL; Stability [11]: < 1 min; Stability [12]: < 1 min; Activity [13]: Active
CCCCCN1C=Nc2cccc3nc4c(c1c23)Cn1c-4cc2c(c1=O)COC(=O)[C@@]2(CC)OC(=O)[C@H](C)N(C)C(=O)CN.Cl	0	99	47	
CCCCCN1C=Nc2cccc3nc4c(c1c23)Cn1c-4cc2c(c1=O)COC(=O)[C@@]2(CC)OC(=O)OCCS(=O)(=O)CCN.Cl	4	100	96	
CCCCCN1C=Nc2cccc3nc4c(c1c23)Cn1c-4cc2c(c1=O)COC(=O)[C@@]2(CC)OC(=O)CNC(=O)CNC.Cl	73	100	100	
CCCCCN1C=Nc2cccc3nc4c(c1c23)Cn1c-4cc2c(c1=O)COC(=O)[C@@]2(CC)OC(=O)OCCS(=O)(=O)C[C@H](N)C(=O)OCC.Cl	43	100	68	
CCCCCN1C=Nc2cccc3nc4c(c1c23)Cn1c-4cc2c(c1=O)COC(=O)[C@@]2(CC)OC(=O)CN(C)C(=O)C(C)(C)N.Cl	0	78	0	
